Laboratory results taken from ChEMBL document CHEMBL1125833, “Anxiolytic properties of certain annelated [1,2,4]triazolo[1,5-c]pyrimidin-5(6H)-ones” (J Med Chem, 1991).
pIC50: −log10 of the molar value. Several values for one entry are separate records, joined by “and”; a condition that tells them apart may be missing. Equal entries are not always repeated.

Assays:
[1] = target: GABA-A receptor; anion channel (Rattus norvegicus) (UniProt O09028+P15431+P18506+P18508+P19969+P20236+P23574+P23576+P28471+P28473+P30191+P62813+P63079+P63138+Q91ZM7+Q9ES14); experiment: GABA ratio measured by the IC50 in the absence of GABA compared to the IC50 in the presence of GABA in rats.
Method in brief: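 Modified [3H]flunitrazepam binding in rat forebrain, with IC50 measured with and without GABA. Ratio = IC50 without GABA divided by IC50 with GABA.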

[2] = species: Rattus norvegicus; experiment: Anxiolytic response measured by antagonism of pentylenetetrazole discriminative stimuli in rats.; format: functional
Method in brief: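 Rats trained to discriminate a subconvulsant dose of pentylenetetrazole (PTZ) from vehicle. Test compound given 30 min before the PTZ dose. Antagonism of the PTZ stimulus is scored as the anxiolytic response. ED50 values by probit analysis, with 95% confidence limits.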

[3] = target: GABA-A receptor; anion channel; experiment: Displacement of [3H]flunitrazepam (FNZ) from GABA-A benzodiazepine receptor in rat forebrain
[4] = tested on: Rattus norvegicus; experiment: Minimal effective oral dose to cause increase in conflict response in rats after po administration.; format: functional
Method in brief: (§1)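 Cook-Davidson conflict procedure in rats given oral doses. Rats lever-press for milk reward with shock (conflict, FR) and without shock (nonconflict, VI). Value is % change in response rate, with significance set at P < 0.05. The minimally effective oral dose is taken as the dose raising conflict responding or lowering VI responding.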

[5] = tested on: Rattus norvegicus; experiment: Compound tested for its effect on Nonconflict (VI) operant responding of rats at a dose of 1.0 mg/Kg administered perorally.; format: functional; method in brief: as §1
[6] = tested on: Rattus norvegicus; experiment: Compound tested for its effect on conflict (FR) operant responding of rats at a dose of 1.0 mg/Kg administered perorally.; format: functional; method in brief: as §1
[7] = tested on: Rattus norvegicus; experiment: Compound tested for its effect on conflict (FR) operant responding of rats at a dose of 3.0 mg/Kg administered perorally.; format: functional; method in brief: as §1
[8] = tested on: Rattus norvegicus; experiment: Compound tested for its effect on Nonconflict (VI) operant responding of rats at a dose of 3.0 mg/Kg administered perorally.; format: functional; method in brief: as §1
[9] = tested on: Rattus norvegicus; experiment: Minimal effective oral dose to cause VI response decrement in rats.; format: functional; method in brief: as §1
[10] = tested on: Rattus norvegicus; experiment: Compound tested for its effect on Nonconflict(VI) operant responding of rats at a dose of 30.0 mg/kg administered perorally.; format: functional; settings: route oral; method in brief: as §1
[11] = tested on: Rattus norvegicus; experiment: Compound tested for its effect on Nonconflict(VI) operant responding of rats at a dose of 3.0 mg/kg administered perorally.; format: functional; settings: route oral; method in brief: as §1
[12] = tested on: Rattus norvegicus; experiment: Compound tested for its effect on Nonconflict(VI) operant responding of rats at a dose of 1.0 mg/kg administered perorally.; format: functional; settings: route oral; method in brief: as §1
[13] = tested on: Rattus norvegicus; experiment: Compound tested for its effect on conflict(FR) operant responding of rats at a dose of 30.0 mg/kg administered perorally.; format: functional; settings: route oral; method in brief: as §1
[14] = tested on: Rattus norvegicus; experiment: Compound tested for its effect on Nonconflict(VI) operant responding of rats at a dose of 10.0 mg/kg administered perorally.; format: functional; settings: route oral; method in brief: as §1
[15] = tested on: Rattus norvegicus; experiment: Compound tested for its effect on conflict(FR) operant responding of rats at a dose of 3.0 mg/kg administered perorally.; format: functional; settings: route oral; method in brief: as §1
[16] = tested on: Rattus norvegicus; experiment: Compound tested for its effect on conflict(FR) operant responding of rats at a dose of 1.0 mg/kg administered perorally.; format: functional; settings: route oral; method in brief: as §1
[17] = tested on: Rattus norvegicus; experiment: Compound tested for its effect on conflict(FR) operant responding of rats at a dose of 10.0 mg/kg administered perorally.; format: functional; settings: route oral; method in brief: as §1
[18] = target: GABA-A receptor; anion channel; experiment: Displacement of [3H]flunitrazepam from GABA-A Benzodiazepine receptors in rat forebrain
[19] = tested on: Rattus norvegicus; experiment: Compound tested for its effect on conflict (FR) operant responding of rats at a dose of 30.0 mg/Kg administered perorally.; format: functional; method in brief: as §1
[20] = tested on: Rattus norvegicus; experiment: Compound tested for its effect on Nonconflict (VI) operant responding of rats at a dose of 30.0 mg/Kg administered perorally.; format: functional; method in brief: as §1
[21] = tested on: Rattus norvegicus; experiment: Compound tested for its effect on Nonconflict (VI) operant responding of rats at a dose of 10.0 mg/Kg administered perorally.; format: functional; method in brief: as §1
[22] = tested on: Rattus norvegicus; experiment: Minimal effective oral dose to cause ethanol interaction in rats.; format: functional
Method in brief: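 Rotorod test of ethanol interaction in male Wistar (Crl:(WI)BR) rats, 130–160 g. Vehicle or test compound (0, 1, 3, 10 mg/kg) given orally 30 min before ethanol. Graded ethanol doses given ip 30 min before rotorod testing. Ethanol ED50 reported with confidence limits, P < 0.05.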

[23] = tested on: Rattus norvegicus; experiment: Compound tested for its effect on conflict (FR) operant responding of rats at a dose of 30.0 mg/Kg administered perorally; format: functional; method in brief: as §1

| Structure (SMILES) | GABA ratio [1] | ED50 [2] [mg/kg] | pIC50 [3] | MED [4] [mg/kg] | MED [9] [mg/kg] | further results |
| --- | --- | --- | --- | --- | --- | --- |
| Oc1nc2c(c3nc(-c4ccccn4)nn13)CN(Cc1ccccc1)CC2 | 1.6 | 26 | 7.69 | – | – | – |
| Oc1nc2c(c3nc(-c4ccccc4Cl)nn13)CN(Cc1ccccc1)CC2 | 1.4 | 0.5 | 8.77 | 3 | 3 | Change in response rate [5]: 1%; Change in response rate [6]: 18%; Change in response rate [7]: 58%; Change in response rate [8]: -40% |
| Oc1nc2c(c3nc(-c4ccccc4F)nn13)CN(Cc1ccccc1)CC2 | 1.06 | 0.66 | 9.36 | 10 | 30 | Change in response rate [10]: -52%; Change in response rate [11]: -13%; Change in response rate [12]: 0%; Change in response rate [13]: 282%; Change in response rate [14]: -44%; Change in response rate [15]: 173%; Change in response rate [16]: 19%; Change in response rate [17]: 206% |
| Cc1ccc(S(=O)(=O)N2CCc3nc(O)n4nc(-c5ccccc5F)nc4c3C2)cc1 | 0.99 | – | 8.75 | – | – | – |
| Oc1nc2c(c3nc(-c4ccccc4F)nn13)CN(Cc1cccnc1)CC2 | 1.4 | 3.65 | 9.13 | 10 | 10 | Change in response rate [11]: -8%; Change in response rate [14]: -21%; Change in response rate [15]: 129%; Change in response rate [17]: 322% |
| O=C1C2C=Nc3ccccc3C2=NN1c1ccccc1 (stereo not drawn) [CGS-8216] | 0.82 | – | – | – | – | pIC50 [18]: 9.35 |
| O=C(Nc1ccccc1)N1CCc2nc(O)n3nc(-c4ccccc4F)nc3c2C1 | – | – | 7.17 | – | – | – |
| Oc1nc2c(c3nc(-c4ccc(Cl)cc4)nn13)CN(Cc1ccccc1)CC2 | 2.45 | 6.43 | 7.65 | – | 30 | Change in response rate [19]: 104% and 188%; Change in response rate [20]: -45%; Change in response rate [21]: 4% |
| O=C1C2C=Nc3ccccc3C2=NN1c1ccc(Cl)cc1 (stereo not drawn) [CGS-9896] | – | 2.3 | – | 10 | – | MED [22]: 30 mg/kg |
| Oc1nc2c(c3nc(-c4cccc(F)c4)nn13)CN(Cc1ccccc1)CC2 | 1.6 | – | 8.62 | – | – | – |
| Oc1nc2ccc(Cl)cc2c2nc(-c3ccccc3F)nn12 | 0.79 | – | 9.30 | – | – | – |
| Oc1nc2c(c3nc(-c4ccccc4F)nn13)CCCC2 | – | 2.4 | 8.77 | 30 | – | Change in response rate [23]: 132%; Change in response rate [20]: 1% |
| CCOC(=O)N1CCc2nc(O)n3nc(-c4ccccc4F)nc3c2C1 | 1.1 | – | 7.92 | – | – | – |
| CN1C(=O)CN=C(c2ccccc2)c2cc(Cl)ccc21 [DIAZEPAM] | – | 1.23 | – | 10 | 10 | Change in response rate [10]: -2%; Change in response rate [11]: 4%; MED [22]: 5 mg/kg; Change in response rate [13]: 257%; Change in response rate [14]: 30%; Change in response rate [15]: 159%; Change in response rate [17]: 425% |
| O=S(=O)(c1cccnc1)N1CCc2nc(O)n3nc(-c4ccccc4F)nc3c2C1 | 1.3 | – | 8.27 | – | – | – |
| CC(C)N1CCc2nc(O)n3nc(-c4ccccc4F)nc3c2C1 | – | – | 6.98 | – | – | – |
